# HCT116 PTEN-null: PTEN-deleted cell growth suppression | HCT116 PTEN-null viability, CellTiter-Glo, 60 h; hits give low values | viability, % at 10 µM | 140,000 compounds, 1.2% hits | AID 827;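 active means viability at or below a set limit, 4 SD under the median of all tested compounds, cut at about 3.7% in these data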;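 further: PTEN knockout HCT116 line with beta catenin targeted HCT116 as companion control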
# Lmaj promast: reduces viability of Leishmania major promastigotes; 200,000 compounds, 9% hits; inhibition, % at 10 µM; AID 1063; resazurin fluorescence viability; in the data active means inhibition above about 50%;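 further: promastigotes grown with compound for 44 hours at 28 °C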
# PMI activator: activators of human phosphomannose isomerase; P34949; purified human PMI, coupled resazurin fluorescence, 20 min; hits give high values; 1 = vehicle control, 0 substrate-free wells; activation factor at 20 µM; 190,000 compounds, 0.005% hits; AID 1214;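 active means activation factor of 2 or more at 20 µM, relative to plate controls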
# Target sequence (P34949 whole entry, looked up): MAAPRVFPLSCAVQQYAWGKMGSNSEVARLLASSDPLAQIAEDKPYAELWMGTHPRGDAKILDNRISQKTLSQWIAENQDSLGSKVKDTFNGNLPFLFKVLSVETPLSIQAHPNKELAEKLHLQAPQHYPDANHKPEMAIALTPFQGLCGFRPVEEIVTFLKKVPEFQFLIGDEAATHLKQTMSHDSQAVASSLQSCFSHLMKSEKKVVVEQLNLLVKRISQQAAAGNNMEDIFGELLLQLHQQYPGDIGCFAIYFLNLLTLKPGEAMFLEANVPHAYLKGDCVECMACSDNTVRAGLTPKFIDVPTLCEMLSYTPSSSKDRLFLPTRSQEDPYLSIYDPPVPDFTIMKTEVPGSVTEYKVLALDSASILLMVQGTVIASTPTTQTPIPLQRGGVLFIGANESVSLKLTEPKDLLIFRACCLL
# bCat KO growth: beta-catenin-lacking colon tumor cell growth suppression | HCT116 beta-catenin knockout viability, CellTiter-Glo, 60 h; hits give low values | viability, % at 10 µM | 140,000 compounds, 1.5% hits;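 active means viability at or under a set limit, the compound median less 4 SD, cut at about 6% in these data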;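 further: 0% = Hyamine 1622 control at 20 µM and 100% = untreated cell control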
# PMI act satM6P: PMI (human) activation, high substrate; P34949; coupled PMI enzyme assay, resazurin fluorescence, 20 min; hits give high values; 1 = untreated enzyme, 0 = substrate-free blank; activation factor at 20 µM; 190,000 compounds, 0.34% hits;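 active means activation factor of 2 or more at 20 µM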
#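 Technique: Diaphorase-driven resazurin-to-resorufin fluorescence, excitation 544, emission 590 nm | Assay system: Human PMI in coupled enzyme assay | Times: Enzyme reaction with compound 20 min at room temperature | Medium: HEPES-buffered pH 7.4 with magnesium and detergent | Reagent: Mannose-6-phosphate 1.0 mM (near-saturating) plus 0.22 mM NADP+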
# Numbers without * were called inactive; . = no result shown. Hits are enriched below; roughly 9.6% of the tested compounds scored in any of these assays.
SMILES,HCT116 PTEN-null,Lmaj promast,PMI activator,bCat KO growth,PMI act satM6P
COc1ccc(OC)c(C(=O)Cn2c3[n+](c4ccc(C(F)(F)F)cc42)CCCCC3)c1,.,99*,1,.,1
CCN(CC)c1ccc2cc(S(=O)(=O)c3ccc(C)cc3)c(=O)oc2c1,82,96*,0.9,95,0.8
Cn1c(C(=O)c2ccccc2[N+](=O)[O-])nc2ccccc21,.,9,1.1,.,1
Cc1nc(NC(=O)c2ccccc2)sc1-c1csc(Nc2cccc(F)c2)n1,57,30,0.9,71,0.9
CCOC(=O)c1c(C(F)(F)C(F)(F)C(F)(F)C(F)(F)F)n[nH]c1C,72,1,0.8,87,0.9
CCOC(=O)c1c2ccc(OCC(=O)N/N=C/c3ccc(Cl)cc3)cc2n2ccccc12,2.3*,10,0.7,1.8*,0.5
Cc1ccc(-n2c(C)cc(C(=O)CSc3n[nH]c(N)n3)c2C)cc1,60,95*,1,48,1
Cc1cc(C)c2nc(N3CCC(C(=O)NCCCN4CCCCC4)CC3)sc2c1,2.3*,97*,0.9,3.1*,0.9
CCOC(=O)c1cnc2ccc(C(=O)OC)cc2c1NCCN1CCOCC1,93,32,0.9,91,0.9
Cc1nn2c(=O)cc(COC(=O)c3ccc(S(=O)(=O)N4CCCCC4)cc3)nc2s1,109,-3,0.8,97,0.9
COc1ccc(C2CC(c3ccccc3)=NN2C(=O)COC(=O)c2cnc(Cl)c(Cl)c2)cc1 (stereo not given),64,97*,0.8,49,0.9
COC(=O)c1ccc(CN2C(=O)NC3(CCCCC3C)C2=O)o1 (stereo not given),99,-9,1,101,1
COc1cc(C(=O)OCC(=O)c2cc(C)n(C)c2C)cc(OC)c1OC,35,19,1,29,1
N=C1C(c2ccccc2)=C(O)CN1NC(=O)c1ccc(Cl)cc1,.,-7,1,.,1.1
O=C(CSc1nc2cc(Cl)ccc2o1)NCCc1ccccc1,79,-5,0.9,85,1
CCNC(=O)CN1C(=O)NC(Cc2ccccc2)(Cc2ccccc2)C1=O,.,-5,1,.,1
CCCCC(=O)Nc1ccc(NC(=O)c2ccc(C)c([N+](=O)[O-])c2)cc1OC,97,-2,1,95,0.8
CC1(C)C2CC=C(/C=N/NC(=S)NCCc3ccccc3)C1C2 (stereo not given),.,87*,1.1,.,1.1
CC(C)[C@@H](C(=O)OCC(=O)Nc1ccc2c(c1)OCO2)N1C(=O)c2ccccc2C1=O,94,82*,0.9,98,1
Cc1ccc(/C=N\NC(=O)Cn2c(C)nc3ccccc32)o1,94,-3,1,91,0.9
CCCCCCCC[n+]1cccc2c3ccccc3ccc21,.,101*,1,.,1.1
O=C(NCCc1cccs1)C1CC(c2c(Cl)cccc2Cl)=NO1 (stereo not given),21,2,0.9,27,0.9
COC(=O)c1ccc(C(C(=O)NC2CCCCC2)N(Cc2ccc(F)cc2)C(=O)Cc2cccs2)cc1 (stereo not given),82,56*,0.9,76,1
Cc1ccccc1-c1nc(CN2CCC(C(=O)NC3CCN(Cc4ccccc4)CC3)CC2)c(C)o1,.,100*,.,.,.
Fc1ccc(OCCCCCN2CCCC2)cc1,80,87*,1,81,1
SMILES,HCT116 PTEN-null,Lmaj promast,PMI activator,bCat KO growth,PMI act satM6P
Cc1ccc(/C=C/C(=O)c2c(C)nc3ccccn23)cc1,13,28,1,10,1
Fc1ccc(-n2c(Cc3ccccc3)nnc2SCc2nc(-c3cccs3)no2)cc1,66,99*,0.9,48,1
O=C(CCCn1cc([N+](=O)[O-])cn1)N1CCCCC1,.,-5,1.1,.,1
Cc1cc(C)n(-c2cc(N3CCN(S(=O)(=O)c4ccc(C)c(C)c4)CC3)ccc2[N+](=O)[O-])n1,100,-7,0.9,81,0.9
O=C(COc1ccccc1[N+](=O)[O-])Nc1ccc(NC(=O)c2cc3ccccc3o2)cc1,.,2,1,.,1
Cc1csc(NC(=O)c2nc3nc(C)cc(C)n3n2)n1,97,77*,1.1,106,1.1
CCOC(=O)CSc1nc2ccccc2c(=O)n1CCC(=O)NCCc1ccc(OC)c(OC)c1,3.2*,-6,1.1,3.2*,0.9
O=C(c1cc(-c2ccccn2)nc2c(Cl)cccc12)N1CCN(S(=O)(=O)c2ccccc2)CC1,75,81*,0.9,84,0.9
C/C(=N\NC(=O)c1nn(C)cc1Br)c1cccc(NC(=O)C(C)(C)C)c1,104,22,0.9,93,1.1
O=C(N/N=C\c1ccc(CNS(=O)(=O)c2ccc(Cl)cc2)o1)C(=O)Nc1ccc(Oc2ccccc2)cc1,2.0*,0,1.1,1.4*,1.1
CCOC(=O)c1cnc(-n2nc(C)cc2C)nc1NC1CCCCC1,2.1*,100*,0.9,1.9*,1
CCNCc1cc(OCC)c(OCC(=O)NCCc2ccccc2)cc1Cl,107,99*,0.9,103,1
CCCCNCCOCCOc1ccc(C)cc1[N+](=O)[O-],84,91*,0.9,90,0.9
COC(=O)c1ccccc1NC(=O)CN1CCC(NC(=O)c2ccc(C)cc2)CC1,103,6,0.9,96,1
Cc1cc(C)nc(SCC(=O)N/N=C/c2cccs2)n1,94,-3,1,97,1
COc1ccc(C2CC(c3ccc([N+](=O)[O-])cc3)=NN2C(=O)c2ccccc2)cc1OC (stereo not given),.,7,0.8,.,0.8
COCCSc1ccccc1C(=O)Nc1ccc(Cl)cc1,.,10,0.9,.,0.9
Cc1ccc(NC(=O)CN2CCCCCC2)c(Br)c1,92,-7,1.1,93,1
COCCOC(=O)C1=C(N)OC2=C(C(=O)CCC2)C1c1cccnc1 (stereo not given),109,-9,1,98,1
O=C(CSc1nnc2c3ccccc3c3ccccc3c2n1)Nc1ccccc1,35,97*,1.1,38,0.8
Cc1cnccc1CN(C)Cc1cn(C)nc1-c1cccc(Cl)c1,.,8,0.9,.,1
O=C(/C=C/c1ccc(Cl)cc1Cl)NCCN1CCOCC1,99,71*,1,85,0.9
Cc1ccccc1NC(=O)c1ccc(N/N=C/c2ccccc2O)c([N+](=O)[O-])c1,33,-6,1.1,45,1.1
Cc1cccc(C(C)C)c1NC(=O)CN(C)Cc1cccc(F)c1,85,72*,1.1,82,1.1
Cc1cc(Cl)n2c(nc3cc(F)c(F)cc32)c1C#N,.,91*,1,.,0.7
CC(=O)Nc1ccc(NC(=O)c2ccc(NS(=O)(=O)c3cc(C(C)(C)C)cc(C)c3C)cc2)cc1,34,52*,1.1,68,1
CC[n+]1c(/C=C/Nc2ccccc2)oc2ccc(OC)cc21,.,18,0.8,.,0.5
Cc1cc(=O)oc2cc(OCc3ccc(C(=O)OCC(=O)Nc4ccccc4OC(F)F)cc3)ccc12,103,-7,1,100,1.1
O=P(COCCOCCOCP(=O)(c1ccccc1)c1ccccc1)(c1ccccc1)c1ccccc1,.,-7,1,.,0.9

# Assay outcomes deposited in PubChem by several laboratories.
